A selection: hits, their analogues and other compounds. The true share with any hit is near 4.8%.
CSC inhib – cancer stem cell viability inhibitors, primary screen, luminescence; 1.1% of 300,000 active; inhibition, % at 7.5 µM; cancer stem cell-like cells viability; in the data active means inhibition above about 75%; tested in HMLE shEcad cells
XBP1 UPR activ – activators of adaptive XBP1 UPR arm, primary screen, cell-based, CHO-XBP1 luciferase reporter, luminescence, uHTS | activation, % at 20 µM | IRE1-XBP1 UPR activation; percent of tunicamycin response, DMSO as zero | 0.33% of 330,000 active;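 active means versus positive control, 20 µM dose yields 30% or more activation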;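 further: 100% = tunicamycin at 10 µg/mL and 0% = DMSO only wells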
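Material: CHO cell line with stable XBP1 luciferase reporter; schedule: 16-18 h cell attachment at 37 °C, then 6 h compound exposure; signal: glow luminescence from Steady-Glo reagent; medium: serum-containing F12 medium, 10% FBS; benchmarks: tunicamycin 10 µg/mL and vehicle-only wells; read-out: percent activation relative to tunicamycin reference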
Beta apoptosis – inhibitors of cytokine-induced beta cell apoptosis, primary screen, luminescence. INS-1E cytokine-induced death, ATP luminescence, 48 h; percent of positive-control rescue, neutral wells zero. protection from apoptosis, % (no concentration beside the values). 0.8% of 300,000 active;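 active means Every replicate reaches about 75%, or at least half do and their mean reaches it too, limit read from the data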;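 further: 0% = cytokine-treated negative control wells and 100% = positive control rescue; higher means more ATP so stronger rescue from cytokine killing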
CHOP UPR activ – activators of apoptotic CHOP UPR arm, primary screen, cell-based, CHO-CHOP luciferase reporter, luminescence, uHTS; 0.34% of 330,000 active; UPR activation; percent of tunicamycin response over DMSO baseline; activation, % at 10 µM;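 active means at 10 µM dose, activation of 40% or more, normalized to positive control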;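 further: 100% = tunicamycin at 10 µg/mL and 0% = DMSO alone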
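Test system: CHO CHOP reporter cells. Input: 500 CHO-CHOP cells per well. Medium: F12 with 10% FBS. Technique: luciferase luminescence. Measure: percent activation relative to tunicamycin control. Dosing: 10 µM compound, 0.5% DMSO. Timing: 16-18 h cell attachment, then 6 h compound exposure, 37 °C.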
Mdm2-MdmX inh – inhibitors of human Mdm2-MdmX association, primary screen, cell-based, luminescence, split luciferase, SaOS-2, uHTS; Protein Mdm4 (Homo sapiens) + E3 ubiquitin-protein ligase Mdm2 (Homo sapiens), …; SaOS-2 split-luciferase Mdm2/MdmX complementation; inhibition, % at 8 µM; 3% of 330,000 active;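 active means inhibition of at least 50% at 8 µM in the primary screen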
Target sequence (O15151 whole entry, looked up): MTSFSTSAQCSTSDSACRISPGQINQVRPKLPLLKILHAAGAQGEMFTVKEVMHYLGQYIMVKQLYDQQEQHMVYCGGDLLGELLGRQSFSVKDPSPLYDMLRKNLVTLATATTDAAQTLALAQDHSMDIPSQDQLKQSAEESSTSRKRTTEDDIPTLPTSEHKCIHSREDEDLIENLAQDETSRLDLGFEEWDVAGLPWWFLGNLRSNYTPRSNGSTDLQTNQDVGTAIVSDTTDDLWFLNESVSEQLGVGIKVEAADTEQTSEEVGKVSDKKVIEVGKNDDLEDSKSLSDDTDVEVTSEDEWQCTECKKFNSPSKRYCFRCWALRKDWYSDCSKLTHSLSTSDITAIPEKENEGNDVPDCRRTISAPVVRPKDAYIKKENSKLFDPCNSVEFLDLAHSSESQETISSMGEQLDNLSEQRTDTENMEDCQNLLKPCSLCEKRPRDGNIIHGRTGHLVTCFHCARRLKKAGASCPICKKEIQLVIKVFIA
Target sequence (Q00987 whole entry, looked up): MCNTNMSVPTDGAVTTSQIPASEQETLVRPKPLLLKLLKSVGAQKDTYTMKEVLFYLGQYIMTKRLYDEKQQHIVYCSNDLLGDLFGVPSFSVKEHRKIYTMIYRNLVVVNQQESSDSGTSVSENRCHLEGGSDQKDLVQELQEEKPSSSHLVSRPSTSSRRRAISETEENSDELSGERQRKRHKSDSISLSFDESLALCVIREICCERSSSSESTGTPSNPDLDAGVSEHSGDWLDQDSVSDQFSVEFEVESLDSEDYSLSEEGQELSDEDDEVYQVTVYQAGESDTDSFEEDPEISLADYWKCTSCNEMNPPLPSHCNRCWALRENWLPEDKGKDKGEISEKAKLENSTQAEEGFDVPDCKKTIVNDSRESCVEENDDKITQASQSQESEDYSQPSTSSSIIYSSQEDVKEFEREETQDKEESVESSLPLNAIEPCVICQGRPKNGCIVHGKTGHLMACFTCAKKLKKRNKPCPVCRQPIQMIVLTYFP
SKKanGAS inh – S. pyogenes SKKanGAS growth inhibitors in kanamycin, primary screen, streptokinase expression inhibitor project, SKKanGAS strain, BacTiter-Glo luminescence. 6 h. inhibition, % at 7.5 µM. 1.3% of 300,000 active;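 active means mean replicate score, as percent of positive control median, at least 50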;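 further: strain carries kanamycin resistance gene driven by streptokinase promoter and grows in 40 µg/ml kanamycin; loss of luminescence reflects streptokinase promoter inhibition or plain growth inhibition; 0% = median of DMSO wells and 100% = positive control at its reference dose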
Mdm2-MdmX conf – Mdm2-MdmX complex disruptors, retested hits, confirmation, luminescence, single concentration | shares compounds with Mdm2-MdmX inh | Mdm2-MdmX binding, luminescent assay | 55% of 10,000 active | inhibition, % at 8 µM | AID 489028, 2010; in the data active means inhibition above about 40%
FLuc counter – full-length luciferase signal inhibition, confirmation, counter-screen for Mdm2/MdmX interaction inhibitor project, cell-based, single concentration, SaOS-2; shares compounds with Mdm2-MdmX inh; SaOS-2 full-length luciferase counterscreen, luminescence; inhibition, % at 8 µM; 77% of 6,200 active; AID 504607, 2011;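 active means mean inhibition at 8 µM reaching about 37%, which flags the compound as non-specific, limit read from the data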;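 further: p53-null SaOS-2 cells with luciferase driven by a doxycycline-inducible promoter; compound on cells about two nights before reading with doxycycline added after day one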
The depositor's hits bear a star; . = no result given; + = active, no number.

SMILES	CSC inhib	XBP1 UPR activ	Beta apoptosis	CHOP UPR activ	Mdm2-MdmX inh	SKKanGAS inh	Mdm2-MdmX conf	FLuc counter
Cc1ccc(NC(=O)c2ccc(CN3CCN(C)CC3)cc2)cc1Nc1nccc(-c2cccnc2)n1	-14.2	-1.5	.	2.1	17.0	-2.6	.	.
C=CCC[C@@H](Cc1ccc(F)cc1)C(=O)OC[C@@H](NC(=O)[C@@H](CC=C)CC(=O)N(CCO)Cc1ccccc1)c1ccccc1	.	10.1	1.2	11.5	88.0*	.	9.2	.
CSc1nc(-c2ccc(Cl)cc2)nc(N)c1C#N	-20.4	1.9	11.5	0.6	66.9*	-1.6	44.0*	73.0*
COc1ccc(Cl)cc1NC(=O)C(C)OC(=O)Cn1cc(C(F)(F)F)ccc1=O (stereo unspecified)	.	-3.6	-5.5	2.9	14.9	.	.	.
Cc1cc(C)cc(CC(Cc2nc3ccccc3[nH]2)c2nc3ccccc3[nH]2)c1 (stereo unspecified)	181.9*	0.0	46.0	-2.9	91.4*	56.6*	23.7	.
CCOC(=O)c1ccc(S(=O)(=O)N2CCN(Cc3cc4c(cc3O)OCO4)CC2)cc1	.	-1.4	-9.7	0.8	18.7	.	.	.
COc1ccc2sc(N(CCCN(C)C)C(=O)c3ccc(S(=O)(=O)N4CCCc5ccccc54)cc3)nc2c1	2.5	9.6	.	3.0	80.2*	24.1	44.0*	63.9*
COc1ccc(CN(C(=O)c2ccc(-c3ccccc3)[nH]2)C(C(=O)NC(C)(C)C)c2ccncc2)cc1 (stereo unspecified)	23.7	-5.8	-4.7	-2.2	52.0*	10.3	37.7	83.3*
O=C(N/N=C/c1ccc([N+](=O)[O-])o1)c1cn2ccc3ccccc3c2n1	1.0	1.2	-2.9	5.3	82.0*	5.1	9.2	.
COc1ccc(Cl)cc1C(=O)Nn1cnnc1	-9.7	-0.8	.	4.1	23.5	2.6	.	.
O=C(NCC(c1ccco1)N1CCc2ccccc21)C(=O)Nc1ccc(F)cc1F (stereo unspecified)	59.9	1.4	-2.7	-0.4	52.3*	4.3	72.5*	64.5*
CCOc1ccc(NC(=O)CN(C)C(=O)c2ccccc2OCc2c(C)noc2C)cc1OCC	-5.4	3.3	1.0	-2.8	-0.8	20.2	.	.
Cc1ccc(S(=O)(=O)NNC(=O)Nc2ccccc2F)c(C)c1	4.7	-3.0	-2.2	0.5	25.4	-9.2	.	.
CCN(Cc1ccccc1)S(=O)(=O)c1ccc(C(=O)N(CCCN(C)C)c2nc3cc(OC)ccc3s2)cc1	33.9	4.2	4.6	4.8	50.4*	9.6	22.9	.
CCCCNC(=O)C(C)N(CCN(C)C)C(=O)CCCN1C(=O)NC(c2ccc([N+](=O)[O-])cc2)C(C(=O)OCc2ccccc2)=C1C (stereo unspecified)	.	-1.7	.	2.1	68.4*	.	22.8	.
Cc1ccc2c(c1)cc1c(=O)n(CC(=O)N3CCCC3)nc(C)n12	-1.8	-3.7	-8.4	0.7	22.1	-3.3	.	.
C=CC[C@H](CC(=O)N(CCO)Cc1ccccc1)C(=O)NCCOC(=O)[C@H](CC=C)CC(=O)OC(C)(C)C	.	-4.5	.	0.1	11.5	.	.	.
CCCCC1CCC(C(=O)N(C)CC(=O)Nc2cccc(F)c2)CC1 (stereo unspecified)	5.3	-2.2	-3.7	-1.2	26.7	2.5	.	.
NC(=O)c1ccccc1NC(=O)CSc1cn[nH]n1	-2.6	1.3	-0.1	1.2	34.3	-1.9	.	.
Cc1ccc(C(=O)OCC(=O)N2C(C)CCCC2C)cc1S(=O)(=O)N1CCOCC1 (stereo unspecified)	-3.9	-1.0	1.4	-0.6	9.2	-4.6	.	.
Oc1c(Br)cc(Br)cc1/C=N/n1c(-c2ccccc2)n[nH]c1=S	1.4	0.6	-9.1	-0.4	9.7	3.3	.	.
Cc1cc(C)cc(N(C(=O)CNC(=O)c2ccco2)C(C(=O)NC2CCCCC2)c2ccncc2)c1 (stereo unspecified)	.	-4.4	0.0	2.0	-6.3	-0.5	.	.
Cc1cc(=O)n(C(C)(C)C)c(=O)n1Cc1ccccc1	-10.7	-5.8	-4.2	-1.9	-15.4	2.1	.	.
CCN(C[C@H]1N[C@@](C)(C(=O)OC)[C@H]2C(=O)N(C)C(=O)[C@@H]12)C(=O)c1ccc(C(C)(C)C)cc1	.	-1.2	.	-1.3	6.7	.	.	.
O=C(CCN1C(=O)/C(=C\c2ccccc2)SC1=S)N1CCCCC1	-4.0	-3.3	-95.8	8.5	56.5*	-0.2	72.2*	61.5*
SMILES	CSC inhib	XBP1 UPR activ	Beta apoptosis	CHOP UPR activ	Mdm2-MdmX inh	SKKanGAS inh	Mdm2-MdmX conf	FLuc counter
Cc1ccc(S(=O)(=O)N2CCN(C(=O)CNC(=O)c3sc4ccccc4c3Cl)CC2)cc1	.	4.0	-2.0	3.5	22.1	-1.8	.	.
Cc1nc(NC2=NCN(CCCN3CCOCC3)CN2)nc2c(C)cccc12	5.2	-2.3	3.5	-0.4	97.3*	.	96.4*	25.4
COc1ccc2[nH]c3c(c2c1)CCN1C(=O)C(CC(=O)NCCC2=CCCCC2)C[C@H](C(=O)N2CCCCC2)[C@@]31CCc1ccccc1 (stereo partly specified)	.	14.9	.	4.0	87.7*	.	-33.2	.
CCOc1ccccc1NC(=O)CCCc1nc2ccccc2c(=O)[nH]1	17.1	-2.0	7.5	1.5	64.9*	2.6	48.6*	56.0*
COc1ccc(NS(=O)(=O)c2ccc(N3CCCC3)c(N)c2)cc1	-10.8	-3.1	47.5	5.1	13.6	2.9	.	.
O=C(COc1ccc2ccccc2c1Br)N1CCCCC1	6.1	-2.4	.	4.8	-41.2	-0.1	.	.
Cc1ccc(/C=C2/SC(=S)N(CCC(=O)N3CCN(C)CC3)C2=O)cc1	53.3	-1.5	-54.5	0.4	48.1	-0.6	.	.
Cc1ccc(Nc2c(-c3ccccn3)nc3cc(C)ccn23)cc1	98.2*	7.7	103.5*	17.4	91.6*	100.9*	89.2*	54.9*
O=C1CCc2cc(S(=O)(=O)Nc3ccc(F)cc3)cc3c2N1CC3	8.0	4.1	1.5	-2.6	-3.9	-0.4	.	.
NCCCNc1nc(N)c([N+](=O)[O-])c(NC2CCCCC2)n1	15.5	8.8	-19.6	0.9	72.8*	-1.5	69.5*	56.2*
C#CC[N+](C)(C)CCCCCCCCCCCC	50.2	-0.2	101.4*	-0.6	84.3*	25.5	80.4*	36.6*
Cn1c2ccccc2c(=O)c2c(=O)n(C3CCCCC3)c(-c3ccco3)nc21	9.7	3.3	.	-2.6	79.7*	43.9	65.8*	90.0*

Assay outcomes: PubChem BioAssay, several laboratories
